ChEMBL document CHEMBL5724801, “EUbOPEN Chemogenomics Library - Multiplex” (2024)
“And” between values parts separate entries of the source, which are not always exact repeats. Equal entries are not always repeated.

Test system: Fibroblast
Assay: Multiplex assay against human fibroblast
Format: toxicity, cell-based
Outline: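 On a CQ1 microscope at 37°C and 5% CO2, live cells were imaged after compound addition. They had been stained at seeding with Hoechst33342, BioTracker Green Microtubule Cytoskeleton Dye, MitoTracker Red and Annexin V Alexa Fluor 680. CellPathfinder machine-learning gating assigned cells to Hoechst high-intensity objects or normal cells, normal cells to healthy, pyknosed or fragmented nuclei, and pyknosed cells to mitotic or apoptotic. Tubulin, mitochondrial-mass and membrane-permeability phenotypes are per cents of healthy-nucleus cells.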

[1] = 12 h, 1 µM, compound concentration 1 uM
[2] = 12 h, 10 µM, compound concentration 10 uM
[3] = 24 h, 1 µM, compound concentration 1 uM
[4] = 24 h, 10 µM, compound concentration 10 uM
[5] = 48 h, 1 µM, compound concentration 1 uM
[6] = 48 h, 10 µM, compound concentration 10 uM

`COc1cc2nc(N3CCN(C(=O)COc4c(OC)cccc4C(C)C)CC3)nc(N)c2cc1OC.Cl.Cl` was tested, and the “Population Apoptotic (%)” value [1] was 50% and 36%, the “Population Fragmented Nuclei (%)” value [1] was 17% and 39% and the “Population Healthy Nuclei (%)” value [1] was 51% and 42%. For the same compound, the “Population Hoechst High Intensity Objects (%)” value [1] was 4% and 9%, the “Population Membrane Permeable-Phenotype (%)” value [1] was 3% and 5% and the “Population Mitochondria Different-Phenotype (%)” value [1] was 6% and 7%. The “Population Mitotic Cells (%)” value [1] was 50% and 63%, the “Population Normal (%)” value [1] was 95% and 90% and the “Population Pyknosed Nuclei (%)” value [1] was 30% and 18%. The “Population Tubulin-Different-Phenotype (%)” value [1] was 40% and 43%, the “Total Cell Count” value [1] was 123 and 182 and the “Population Apoptotic (%)” value [2] was 33% and 29%. The “Population Fragmented Nuclei (%)” value [2] was 13% and 22%, the “Population Healthy Nuclei (%)” value [2] was 47% and 46% and the “Population Hoechst High Intensity Objects (%)” value [2] was 20% and 10%. The “Population Membrane Permeable-Phenotype (%)” value [2] was 0% and 4%, the “Population Mitochondria Different-Phenotype (%)” value [2] was 15% and 8% and the “Population Mitotic Cells (%)” value [2] was 66% and 70%. The “Population Normal (%)” value [2] was 79% and 89%, the “Population Pyknosed Nuclei (%)” value [2] was 38% and 30% and the “Population Tubulin-Different-Phenotype (%)” value [2] was 63% and 56%. For the same compound, the “Total Cell Count” value [2] was 346 and 283, the “Population Apoptotic (%)” value [3] was 68% and 57% and the “Population Fragmented Nuclei (%)” value [3] was 23% and 40%. For the same compound, the “Population Healthy Nuclei (%)” value [3] was 58% and 42%, the “Population Hoechst High Intensity Objects (%)” value [3] was 3% and 11% and the “Population Membrane Permeable-Phenotype (%)” value [3] was 1% and 5%. The “Population Mitochondria Different-Phenotype (%)” value [3] was 9% and 11%, the “Population Mitotic Cells (%)” value [3] was 31% and 42% and the “Population Normal (%)” value [3] was 96% and 88%. The “Population Pyknosed Nuclei (%)” value [3] was 17%, the “Population Tubulin-Different-Phenotype (%)” value [3] was 39% and 50% and the “Total Cell Count” value [3] was 128 and 180. The “Population Apoptotic (%)” value [4] was 40% and 33%, the “Population Fragmented Nuclei (%)” value [4] was 13% and 25% and the “Population Healthy Nuclei (%)” value [4] was 45% and 40%. The “Population Hoechst High Intensity Objects (%)” value [4] was 39% and 23%, the “Population Membrane Permeable-Phenotype (%)” value [4] was 0% and 4% and the “Population Mitotic Cells (%)” value [4] was 60% and 66%. The “Population Normal (%)” value [4] was 60% and 76%, the “Population Pyknosed Nuclei (%)” value [4] was 41% and 34% and the “Population Tubulin-Different-Phenotype (%)” value [4] was 38% and 47%. For the same compound, the “Total Cell Count” value [4] was 344 and 273, the “Population Apoptotic (%)” value [5] was 65% and 42% and the “Population Fragmented Nuclei (%)” value [5] was 31% and 45%. The “Population Healthy Nuclei (%)” value [5] was 51% and 43%, the “Population Hoechst High Intensity Objects (%)” value [5] was 4% and 10% and the “Population Membrane Permeable-Phenotype (%)” value [5] was 0% and 8%. The “Population Mitochondria Different-Phenotype (%)” value [5] was 11% and 10%, the “Population Mitotic Cells (%)” value [5] was 35% and 57% and the “Population Normal (%)” value [5] was 96% and 89%. The “Population Pyknosed Nuclei (%)” value [5] was 16% and 11%, the “Population Tubulin-Different-Phenotype (%)” value [5] was 30% and 57% and the “Total Cell Count” value [5] was 125 and 193. The “Population Apoptotic (%)” value [6] was 45% and 30%, the “Population Fragmented Nuclei (%)” value [6] was 12% and 33% and the “Population Healthy Nuclei (%)” value [6] was 45% and 33%. For the same compound, the “Population Hoechst High Intensity Objects (%)” value [6] was 52% and 31%, the “Population Membrane Permeable-Phenotype (%)” value [6] was 2% and 9% and the “Population Mitochondria Different-Phenotype (%)” value [6] was 10% and 0%. For the same compound, the “Population Mitotic Cells (%)” value [6] was 54% and 69%, the “Population Normal (%)” value [6] was 47% and 68% and the “Population Pyknosed Nuclei (%)” value [6] was 42% and 33%. The “Population Tubulin-Different-Phenotype (%)” value [6] was 42% and 43% and the “Total Cell Count” value [6] was 358 and 311.

For `Cc1cccc(F)c1C(=O)Nc1cnc(-c2cc3c(cc2Cl)OC(F)(F)O3)cn1` [ZEGOCRACTIN], the “Population Apoptotic (%)” value [1] was 6.56% and 18.18%, the “Population Fragmented Nuclei (%)” value [1] was 12.97% and 3.23% and the “Population Healthy Nuclei (%)” value [1] was 61.51% and 79.03%. For the same compound, the “Population Hoechst High Intensity Objects (%)” value [1] was 0%, the “Population Membrane Permeable-Phenotype (%)” value [1] was 2.04% and the “Population Mitochondria Different-Phenotype (%)” value [1] was 8.16%. The “Population Mitotic Cells (%)” value [1] was 93.44% and 81.82%, the “Population Normal (%)” value [1] was 100% and the “Population Pyknosed Nuclei (%)” value [1] was 25.52% and 17.74%. For the same compound, the “Population Tubulin-Different-Phenotype (%)” value [1] was 17.01% and 13.61%, the “Total Cell Count” value [1] was 239 and 186 and the “Population Apoptotic (%)” value [2] was 8.93% and 22.86%. For the same compound, the “Population Fragmented Nuclei (%)” value [2] was 13.11% and 8.77%, the “Population Healthy Nuclei (%)” value [2] was 56.28% and 70.76% and the “Population Hoechst High Intensity Objects (%)” value [2] was 0%. For the same compound, the “Population Membrane Permeable-Phenotype (%)” value [2] was 3.88% and 4.96%, the “Population Mitochondria Different-Phenotype (%)” value [2] was 17.48% and 19.01% and the “Population Mitotic Cells (%)” value [2] was 91.07% and 77.14%. For the same compound, the “Population Normal (%)” value [2] was 100%, the “Population Pyknosed Nuclei (%)” value [2] was 30.6% and 20.47% and the “Population Tubulin-Different-Phenotype (%)” value [2] was 24.27% and 42.15%. The “Total Cell Count” value [2] was 183 and 171, the “Population Apoptotic (%)” value [3] was 11.11% and 9.52% and the “Population Fragmented Nuclei (%)” value [3] was 9.33% and 2.59%. The “Population Healthy Nuclei (%)” value [3] was 73.88% and 86.53%, the “Population Hoechst High Intensity Objects (%)” value [3] was 0% and the “Population Membrane Permeable-Phenotype (%)” value [3] was 3.54% and 0%. The “Population Mitochondria Different-Phenotype (%)” value [3] was 7.07% and 6.59%, the “Population Mitotic Cells (%)” value [3] was 88.89% and 90.48% and the “Population Normal (%)” value [3] was 100%. For the same compound, the “Population Pyknosed Nuclei (%)” value [3] was 16.79% and 10.88%, the “Population Tubulin-Different-Phenotype (%)” value [3] was 14.65% and 11.38% and the “Total Cell Count” value [3] was 268 and 193. For the same compound, the “Population Apoptotic (%)” value [4] was 7.81% and 17.65%, the “Population Fragmented Nuclei (%)” value [4] was 13% and 8.14% and the “Population Healthy Nuclei (%)” value [4] was 55% and 72.09%. For the same compound, the “Population Hoechst High Intensity Objects (%)” value [4] was 0%, the “Population Membrane Permeable-Phenotype (%)” value [4] was 3.64% and 1.61% and the “Population Mitochondria Different-Phenotype (%)” value [4] was 14.55% and 32.26%. For the same compound, the “Population Mitotic Cells (%)” value [4] was 92.19% and 82.35%, the “Population Normal (%)” value [4] was 100% and the “Population Pyknosed Nuclei (%)” value [4] was 32% and 19.77%. The “Population Tubulin-Different-Phenotype (%)” value [4] was 37.27% and 46.77%, the “Total Cell Count” value [4] was 200 and 172 and the “Population Apoptotic (%)” value [5] was 15% and 35%. The “Population Fragmented Nuclei (%)” value [5] was 9.76% and 3.2%, the “Population Healthy Nuclei (%)” value [5] was 83.28% and 87.67% and the “Population Hoechst High Intensity Objects (%)” value [5] was 0%. For the same compound, the “Population Membrane Permeable-Phenotype (%)” value [5] was 1.26% and 2.6%, the “Population Mitochondria Different-Phenotype (%)” value [5] was 9.62% and 2.6% and the “Population Mitotic Cells (%)” value [5] was 85% and 65%. The “Population Normal (%)” value [5] was 100%, the “Population Pyknosed Nuclei (%)” value [5] was 6.97% and 9.13% and the “Population Tubulin-Different-Phenotype (%)” value [5] was 8.79% and 19.79%. The “Total Cell Count” value [5] was 287 and 219, the “Population Apoptotic (%)” value [6] was 15% and 9.52% and the “Population Fragmented Nuclei (%)” value [6] was 10.91% and 9.6%. For the same compound, the “Population Healthy Nuclei (%)” value [6] was 70.91% and 78.53%, the “Population Hoechst High Intensity Objects (%)” value [6] was 0% and the “Population Membrane Permeable-Phenotype (%)” value [6] was 0.64% and 4.32%. For the same compound, the “Population Mitochondria Different-Phenotype (%)” value [6] was 20.51% and 13.67%, the “Population Mitotic Cells (%)” value [6] was 85% and 90.48% and the “Population Normal (%)” value [6] was 100%. The “Population Pyknosed Nuclei (%)” value [6] was 18.18% and 11.86%, the “Population Tubulin-Different-Phenotype (%)” value [6] was 28.21% and 56.83% and the “Total Cell Count” value [6] was 220 and 177.
